Source: PMC3428850 (Molecular cancer therapeutics, 2012)
Where “and” joins values, the source holds several entries; their conditions need not be identical. Identical values can stand only once. Like-named read-outs stand apart in the source and are kept apart here.

What was measured:
[1] = test system: V3 cells; assay: clonogenic survival assay, DNA-PKcs-deficient cells; format: cell-based, Chinese hamster
How it was run: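 Chinese hamster ovary V3 cells (DNA-PKcs-deficient) and V3-YAC cells (human DNA-PKcs on YAC; kept under G-418 500 μg/ml) in RPMI 1640/10% FBS. Etoposide alone or with 1 μM test compound, or test compound alone, for 16 h. Reseeded drug-free. Crystal violet colony counts after 10-14 days. Fold enhancement as survival ratio. Means ± SD of 3 independent experiments.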

[2] = test system: M059-Fus-1 cells; assay: clonogenic survival assay, DNA-PKcs-proficient cells; format: cell-based, human
How it was run: (§1)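 Human glioblastoma M059J cells (DNA-PKcs-deficient) and M059-Fus-1 cells (chromosome 8 transfected; G-418 200 μg/ml) in DMEM/10% FBS. Etoposide or doxorubicin alone or with 1 μM test compound, or test compound alone, for 16 h. Reseeded drug-free. Crystal violet colony counts after 10-14 days. Fold enhancement as survival ratio. Means ± SD, n = 3.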

[3] = test system: M059J cells; assay: clonogenic survival assay, DNA-PKcs-deficient cells; format: cell-based, human; details: M059J
How it was run: as §1

[4] = target: PI-3K δ (Homo sapiens, UniProt O00329); assay: cell-free assay, PI-3K isoforms; format: biochemical; details: Supplementary Figure 1
[5] = test system: LoVo cells; assay: clonogenic survival assay; format: cell-based, human
How it was run: (§2)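 Cells in RPMI 1640/10% FBS were exposed in 6-well plates for 16 h to etoposide or doxorubicin with or without test compound (1 μM), or to test compound alone. Cells then harvested and reseeded in drug-free medium. Colonies stained with crystal violet after 10-14 days and counted automatically. Fold enhancement = survival with cytotoxic alone / survival with cytotoxic + 1 μM test compound. Means ± SD, n = 3.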

[6] = test system: SW620 cells; assay: cell growth inhibition, SRB assay, 5-day continuous exposure; format: cell-based, human
[7] = format: in vivo, mice; details: for concentration at 60 min / concentration at 120 min: female, CD1-nu/nu (athymic), mouse, intravenous, 12.5 mg/kg
How it was run: (§3)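 Female athymic CD1-nu/nu mice kept in SPF isolators, bearing MCF7 or SW620 xenografts (650 mm³). Test compound 12.5 mg/kg i.v. in equimolar phosphoric acid/saline, pH 5. Tumours homogenised in PBS (1:3 w/v) on ice. Plasma and tumour concentrations by LC-MS/MS. Means ± SD of 3 mice per time point.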

[8] = test system: MCF7 xenografts; assay: anti-tumour efficacy study, MCF7 xenografts; format: in vivo; details: MCF7 tumour-bearing mice
[9] = test system: LoVo cells; assay: cell growth inhibition, SRB assay, 5-day continuous exposure; format: cell-based, human
How it was run: (§4)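 Human cancer cells in RPMI 1640 with 10% FBS, penicillin/streptomycin, at 37 °C and 5% CO2. Test compound (10 mM DMSO stock) given by continuous exposure for 5 days. Growth measured by SRB assay. […] Means ± SD of 3 independent experiments.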

[10] = target: DNA-PK (Homo sapiens, UniProt P78527); assay: DNA-PK ex vivo pharmacodynamic assay, p53 peptide; parameters: species or system mice; details: SW-620, mouse, iv, read-out: inhibition of DNA-PK activity ex vivo in tumour
How it was run: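 SW620 s.c. xenografts in female athymic CD1-nu/nu mice. Test compound 2.5 or 25 mg/kg i.v. (vehicle equimolar phosphoric acid, pH 5) or vehicle alone. Killed after 1 or 4 h. Tumours excised and homogenised. DNA-PK activity by ELISA of DNA-PK-dependent p53 peptide (Ser15) phosphorylation in homogenates. 3 mice per time point, mean ± SD.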

[11] = format: in vivo, mice; details: for concentration at 60 min / concentration at 120 min: female, CD1-nu/nu (athymic), mouse, intravenous, 12.5 mg/kg; remark: listed apart in the source
How it was run: as §3

[12] = test system: MCF7 cells; assay: cell growth inhibition, SRB assay, 5-day continuous exposure; format: cell-based, human
How it was run: as §4

[13] = solubility; format: physicochemical; details: compared with NU7441
[14] = plasma pharmacokinetics following different routes of administration; format: in vivo, Balb C mice; details: for CL: mice
How it was run: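 Female Balb C mice given test compound at 10 mg/kg i.v., i.p. or p.o. Vehicle: equimolar phosphoric acid in sterile saline, final pH 5. Plasma sampled at 5-360 min, 3 mice per time point. Plasma levels by LC-MS/MS. PK parameters calculated from mean values.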

[15] = test system: MCF7 cells; assay: clonogenic survival assay; format: cell-based, human; details: MCF7, 1 μM, 16 hr exposure, single agent
How it was run: as §2

[16] = test system: T47D cells; assay: cell growth inhibition, SRB assay, 5-day continuous exposure; format: cell-based; details: Homo sapiens, 120 h
How it was run: as §4

[17] = test system: PI-3K; assay: PI-3K-dependent AKT phosphorylation; format: cell-based, human; details: SW620 cells
[18] = female, Balb C, mouse, ip, 10 mg/kg
[19] = female, Balb C, mouse, iv, 10 mg/kg
[20] = female, Balb C, mouse, po, 10 mg/kg

Chain of PI-3K δ (O00329 whole entry, species assumed, canonical isoform): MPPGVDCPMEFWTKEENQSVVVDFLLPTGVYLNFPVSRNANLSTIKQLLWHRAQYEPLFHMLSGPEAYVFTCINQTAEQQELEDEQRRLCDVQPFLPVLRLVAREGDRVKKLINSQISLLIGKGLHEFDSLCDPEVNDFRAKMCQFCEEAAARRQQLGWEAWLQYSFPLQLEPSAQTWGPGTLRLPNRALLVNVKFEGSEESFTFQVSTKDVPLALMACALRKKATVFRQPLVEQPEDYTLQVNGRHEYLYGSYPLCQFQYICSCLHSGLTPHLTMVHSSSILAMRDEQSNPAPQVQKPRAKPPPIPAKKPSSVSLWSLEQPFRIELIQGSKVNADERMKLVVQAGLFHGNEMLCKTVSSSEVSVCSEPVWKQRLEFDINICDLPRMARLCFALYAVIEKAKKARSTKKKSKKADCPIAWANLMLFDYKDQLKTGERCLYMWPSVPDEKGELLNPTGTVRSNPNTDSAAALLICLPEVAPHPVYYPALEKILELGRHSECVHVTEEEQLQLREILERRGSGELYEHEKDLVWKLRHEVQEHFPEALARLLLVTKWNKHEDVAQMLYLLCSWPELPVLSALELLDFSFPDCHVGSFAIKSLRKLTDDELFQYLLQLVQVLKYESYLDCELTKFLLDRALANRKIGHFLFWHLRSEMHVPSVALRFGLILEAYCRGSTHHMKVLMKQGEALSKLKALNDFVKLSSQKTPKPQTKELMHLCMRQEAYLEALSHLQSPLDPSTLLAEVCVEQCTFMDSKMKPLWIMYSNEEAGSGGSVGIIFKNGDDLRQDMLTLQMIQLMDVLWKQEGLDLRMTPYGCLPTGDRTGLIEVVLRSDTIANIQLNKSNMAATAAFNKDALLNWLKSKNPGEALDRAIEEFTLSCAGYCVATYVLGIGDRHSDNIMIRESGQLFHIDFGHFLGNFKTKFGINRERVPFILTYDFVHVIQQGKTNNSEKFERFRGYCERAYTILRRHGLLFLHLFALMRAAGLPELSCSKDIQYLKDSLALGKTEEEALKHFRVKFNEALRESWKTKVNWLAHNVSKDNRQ
Chain of PI-3K δ (P27986 whole entry partner, species assumed, canonical isoform): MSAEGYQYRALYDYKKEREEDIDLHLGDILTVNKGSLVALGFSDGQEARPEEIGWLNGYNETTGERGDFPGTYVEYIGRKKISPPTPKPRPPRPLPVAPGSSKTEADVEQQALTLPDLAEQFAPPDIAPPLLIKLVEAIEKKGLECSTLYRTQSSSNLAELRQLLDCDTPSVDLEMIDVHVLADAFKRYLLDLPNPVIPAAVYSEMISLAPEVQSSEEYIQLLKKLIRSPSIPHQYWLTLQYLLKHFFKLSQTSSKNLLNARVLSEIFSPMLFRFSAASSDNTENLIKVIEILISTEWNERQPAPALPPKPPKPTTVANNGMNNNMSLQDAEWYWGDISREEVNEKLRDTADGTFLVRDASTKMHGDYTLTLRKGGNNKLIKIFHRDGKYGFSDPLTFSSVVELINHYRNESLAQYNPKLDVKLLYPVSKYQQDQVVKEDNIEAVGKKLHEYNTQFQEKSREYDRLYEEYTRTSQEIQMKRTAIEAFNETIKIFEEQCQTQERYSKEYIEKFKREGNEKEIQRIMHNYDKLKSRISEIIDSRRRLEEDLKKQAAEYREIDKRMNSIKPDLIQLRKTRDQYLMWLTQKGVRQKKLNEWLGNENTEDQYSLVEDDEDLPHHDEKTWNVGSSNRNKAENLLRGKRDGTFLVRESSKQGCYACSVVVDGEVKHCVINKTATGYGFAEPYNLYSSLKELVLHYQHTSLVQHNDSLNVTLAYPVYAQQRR

For `CCN1CCN(CC(=O)Nc2ccc(-c3cccc4c(=O)cc(N5CCOCC5)oc34)c3sc4ccccc4c23)CC1` [KU-0060648, 2-(4-ethylpiperazin-1-yl)-N-(4-(2-morpholino-4-oxo-4H-chromen-8-yl)dibenzo[b,d]thiophen-1-yl)acetamide], the “fold enhancement of etoposide cytotoxicity” value ([1]; V3, 1 μM KU-0060648, 16 hours) was 2.5 fold, the “reduction in cell viability, compound alone” value (“reduction in cell viability” below) ([1]; V3, 1 μM, 16 hours) was < 15% and the “fold enhancement of etoposide cytotoxicity” value ([2]; M059-Fus-1, 1 μM KU-0060648, 16 hours) was 4 fold. The “fold enhancement of doxorubicin cytotoxicity” value ([2]; M059-Fus-1, 1 μM KU-0060648, depending on the doxorubicin concentration) was “up to 32 fold”, the “reduction in cell viability” value ([2]; M059-Fus-1, 1 μM, 16 hours) was < 5% and the “fold enhancement of doxorubicin cytotoxicity” value ([3]; 1 μM KU-0060648) was 1.4 fold. The “reduction in cell viability” value ([3]; 1 μM, 16 hours) was < 5%, the “potency rank among the four PI-3K isoforms” value [4] was “greatest potency” and the “Fold enhancement of doxorubicin cytotoxicity (survival cytotoxic alone/survival cytotoxic + 1 μM KU-0060648)” value ([5]; 100 nM doxorubicin, 16 hr) was 73±29 fold. The “overall cell survival (clonogenic)” value ([5]; 1 μM, 16 hr exposure, single agent) was ≥ 80%, the GI50 ([6]; Homo sapiens, SW-620, 120 h) was 950 nM and the “inhibition of cell growth” value ([6]; SW620, 1 μM, 5 days, 1 µM) was > 50% and 50%. For the same compound, the “concentration maintained in the tumour” value ([7]; SW620 xenografts, 12.5 mg/kg i.v., for at least 4 hours) was “over 1 μM”, the concentration at 60 min ([7]; plasma) was 2100 ± 500 nM and the concentration at 120 min ([7]; plasma) was 700 ± 200 nM. The concentration at 60 min ([7]; tumour (SW620 xenograft)) was 4900 ± 300 nM, the concentration at 120 min ([7]; tumour (SW620 xenograft)) was 2900 ± 400 nM and the “maximum body weight loss” value [8] was 3%. The “total cell growth over 5 days, of DMSO treated controls” value ([9]; 1 μM) was 10%, the GI50 ([9]; Homo sapiens, 120 h) was 210 nM and the inhibition at 1 µM ([9]; Homo sapiens, 120 h, read-out: inhibition of cell growth) was > 50%. The inhibition at 25 mg/kg [10] was ~100%, the “concentration maintained in the tumour” value ([11]; MCF7 xenografts, 12.5 mg/kg i.v., for at least 4 hours) was “over 1 μM” and the concentration at 60 min ([11]; plasma) was 1000 ± 600 nM. For the same compound, the concentration at 120 min ([11]; plasma) was 800 ± 500 nM, the concentration at 60 min ([11]; tumour (MCF7 xenograft)) was 7000 ± 3800 nM and the concentration at 120 min ([11]; tumour (MCF7 xenograft)) was 4700 ± 1100 nM. For the same compound, the GI50 ([12]; Homo sapiens, MCF7, 120 h) was 270 nM, the “total cell growth over 5 days, of DMSO treated controls” value ([12]; MCF7, 1 μM) was 4% and the “inhibition of cell growth” value ([12]; MCF7, 1 μM, 5 days, 1 µM) was > 95% and > 50%. The fold greater solubility [13] was > 500 fold, the CL ([14]; 10 mg/kg i.p) was 54 mL/min/kg and the CL ([14]; 10 mg/kg p.o) was 35 mL/min/kg. It also gave an AUC(0-inf) [14, 18] of 3150 ng·h/mL, a Cmax [14, 18] of 900 ng/mL and a Tmax [14, 18] of 0.5 h. For the same compound, the bioavailability [14, 18] was 78%, the half-life [14, 18] was 1.77 h and the AUC(0-inf) [14, 19] was 4030 ng·h/mL. The Cmax [14, 19] was 1900 ng/mL, the Tmax [14, 19] was 0.0833 h and the clearance [14, 19] was 41 mL/min/kg. It also gave a half-life [14, 19] of 1.7 h, an AUC(0-inf) [14, 20] of 4780 ng·h/mL and a Cmax [14, 20] of 900 ng/mL. For the same compound, the Tmax [14, 20] was 2 h, the bioavailability [14, 20] was 119% and the half-life [14, 20] was 2.37 h. The “overall cell survival (clonogenic)” value [15] was ≥ 80%, the GI50 [16] was 410 nM and the inhibition at 1 µM ([16]; read-out: inhibition of cell growth) was > 50%. The “inhibition of AKT phosphorylation” value ([17]; at 10 μM) was 42% and the IC50 ([17]; read-out: IC50 PI-3K-mediated AKT phosphorylation, IGF-1 stimulated) was > 10000 nM.
